Test [1] deals with MeWo. In words: Cytotoxicity against human MeWo cells assessed as cell viability at 10 uM after 48 hrs by MTT assay relative to vehicle-treated control. Format: functional. The following applies: read-out: Activity. Summed up: (§1)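 MeWo melanoma cells (DMEM, 10% FBS, 2 mM L-glutamine, penicillin/streptomycin 100 µg/mL) grown 48 h with or without compound. Washed twice in Locke's solution (HEPES pH 7.6), then MTT 250 µg/mL for 90 min. Screening at 10 µM fixed concentration against untreated control. Concentration–response: mean + S.D. of 8–16 replicates from 4 separate experiments.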
A general note: Formazan colour is commonly taken as a measure of viable cells.

In test [2] the target is T1, Tubulin (Homo sapiens) (UniProt P68371+Q9H4B7+P0DPH7+P68366+Q13509+Q71U36+P04350+Q3ZCM7+P07437+P68363+Q9BQE3+Q6PEY2+Q13885+Q9BVA1+Q9BUF5). In words: Inhibition of alpha-tubulin polymerization in human MeWo cells at 3 X IC50 after 16 hrs by immunofluorescence microscopic analysis. Format: cell-based. The method, boiled down: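 MeWo cells on glass coverslips, drug-treated at 3× IC50, 16 h per the legend (24 h in methods). Stained with anti-tubulin (1:1000, 20 min RT), Alexa 488 secondary and nuclear dye, imaged at 63× oil. Representative of three experiments.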

Test [3] concerns the target T1, Tubulin (Homo sapiens). In words: Inhibition of alpha-tubulin polymerization in human MeWo cells at 3 X IC50 after 16 hrs by Western blot analysis in presence of paclitaxel. Format: cell-based. Summed up: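 MeWo cells in flasks, treated 16 h at 3× IC50 or left untreated. Trypsinised and lysed 10 min at RT in hypotonic buffer (20 mM Tris-HCl pH 6.8, 1 mM MgCl2, 2 mM EGTA, 0.5% NP-40, protease inhibitors) containing paclitaxel. Equal protein centrifuged 13000 rpm, 15 min. Pellet (polymerized) and supernatant (free) α-tubulin compared by SDS-PAGE/western blot, chemiluminescence. Three experiments; CA-4 positive control.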
A general note: Immunoblotting shows a protein as a band on a membrane.

In test [4] the test system is MeWo. In words: Antitubulinic activity in human MeWo cells assessed as blockade in G2/M phase at 3 X IC50 after 16 hrs by propidium iodide staining-based FACS analysis. Format: functional, cell-based. The method, boiled down:
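MeWo cells (DMEM, 10% FBS, 2 mM L-glutamine, pen/strep) exposed 16 h to vehicle or compound. Washed once in PBS, then fixed in ice-cold 30:70 PBS/EtOH and held at −20 °C before DNA-content flow cytometry. Histograms shown are representative of three separate experiments.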
A general note: A flow cytometer gives signals particle by particle.

The subject of test [5] is MeWo. In words: Cytotoxicity against human MeWo cells assessed as cell viability after 48 hrs by MTT assay. Format: functional, cell-based. The method, boiled down:
as §1

A short description of test [6]: Cytotoxicity against human SH-SY5Y cells assessed as cell viability after 48 hrs by MTT assay. Format: functional, cell-based. Summed up:
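SH-SY5Y neuroblastoma cells in 50% DMEM/50% F-12 with 10% FBS, treated 48 h across a concentration range. Viability by MTT: cells washed twice in Locke's solution (pH 7.6), then 90 min with MTT 250 µg/mL. Mean + S.D. of 8–16 replicates from 4 separate experiments.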

Active and inactive are the calls of the source. The calls are words filed in the database; no cut-off is given here.

As a reminder, the IC50 is the concentration at which inhibition is half-maximal.

For `Oc1ccc(/C=C/c2cc(-c3ccccc3)[nH]n2)cc1`, the viability at 10 µM with MeWo [1] came out at 98%.

`COc1cccc(/C=C/c2cc(-c3ccc(O)c(OC)c3)[nH]n2)c1`: the inhibition entry at Tubulin (Homo sapiens) [2] and at Tubulin (Homo sapiens) [3] was “Active” throughout. For the same compound, the outcome in the test on MeWo [4] was Active. In addition, the IC50 in the test with MeWo [5] amounted to 3.6 µM; in test [6], 10.6 µM. In the test with MeWo [1], the viability at 10 µM amounted to 27%. For `COc1cc(/C=C/C(O)=C/C(=O)c2ccc(O)c(OC)c2)cc(OC)c1`, the viability at 10 µM in the test with MeWo [1] stood at 88%. Turning to `COc1cc(/C=C/C(O)=C/C(=O)c2ccc(O)c(OC)c2)ccc1O`, in the test on MeWo [1], the viability at 10 µM turned out to be 97%.

For `O=C(/C=C(O)/C=C/c1ccc(O)cc1)c1ccc(O)cc1`, the viability at 10 µM in the test on MeWo [1] was found to be 77%.

On to `COc1cc(/C=C/c2cc(-c3ccccc3)[nH]n2)cc(OC)c1OC`, for which the viability at 10 µM in the test with MeWo [1] is 89%. In the case of `COc1cc(/C=C/C(O)=C/C(=O)c2ccccc2)ccc1O`, in the test on MeWo [1], the viability at 10 µM came to 90%. Still for that read-out and setting: next, `COc1cc(/C=C/C(O)=C/C(=O)c2ccccc2)cc(OC)c1`: 92%. `Oc1ccc(/C=C/c2cc(-c3ccc(O)cc3)[nH]n2)cc1`: the viability at 10 µM with MeWo [1] is 87%. As for `COc1ccc(/C=C/C(O)=C/C(=O)c2ccccc2)cc1`, in the test on MeWo [1], the viability at 10 µM was 90%. On to `COc1ccc(/C=C/c2cc(-c3ccc(O)cc3)[nH]n2)cc1`, for which the viability at 10 µM in the test on MeWo [1] came to 81%. For the compound `O=C(/C=C(O)/C=C/c1ccc(O)cc1)c1ccccc1`, the viability at 10 µM with MeWo [1] stood at 90%. For `COc1cc(C(=O)/C=C(O)/C=C/c2cc(OC)c(OC)c(OC)c2)ccc1O`, the viability at 10 µM in the test with MeWo [1] worked out at 89%. Turning to `COc1ccc(/C=C/C(O)=C/C(=O)c2ccc(O)c(OC)c2)cc1`, the viability at 10 µM in the test on MeWo [1] worked out at 84%. On the same count and under the same terms, the figure for `COc1cc(/C=C/C(O)=C/C(=O)c2ccc(O)cc2)ccc1O` is 89%; for `COc1ccc(/C=C/C(O)=C/C(=O)c2ccc(O)cc2)cc1` it is 93%; for `COc1cc(/C=C/c2cc(-c3ccc(O)cc3)[nH]n2)cc(OC)c1OC` it is 85%. Regarding `COc1cc(C(=O)/C=C(O)/C=C/c2ccc(O)cc2)ccc1O`, in the test on MeWo [1], the viability at 10 µM is 98%. As to `COc1cc(/C=C/c2cc(-c3ccccc3)[nH]n2)cc(OC)c1`, the viability at 10 µM in the test on MeWo [1] came to 90%. In the case of `COc1cc(/C=C/C(O)=C/C(=O)c2ccccc2)cc(OC)c1OC`, the viability at 10 µM with MeWo [1] stood at 93%. Turning to `COc1cc(/C=C/c2cc(-c3ccc(O)cc3)[nH]n2)cc(OC)c1`, the inhibition result at Tubulin (Homo sapiens) [2] and at Tubulin (Homo sapiens) [3] was “Active” throughout. Besides, the outcome in the test on MeWo [4] was Active. The IC50 in the test on MeWo [5] is 5.7 µM; in test [6], 10.6 µM. For the same compound, the viability at 10 µM in the test with MeWo [1] worked out at 38%. Regarding `COc1ccc(/C=C/c2cc(-c3ccccc3)[nH]n2)cc1`, in the test with MeWo [1], the viability at 10 µM was determined as 92%.

In the case of `COc1cc(/C=C/C(O)=C/C(=O)c2ccc(O)cc2)cc(OC)c1OC`, the viability at 10 µM with MeWo [1] came out at 85%. As for `COc1cc(-c2cc(/C=C/c3ccc(O)cc3)n[nH]2)ccc1O`, the viability at 10 µM with MeWo [1] amounted to 95%.

Take `COc1ccc(/C=C/c2cc(-c3ccc(O)c(OC)c3)[nH]n2)cc1`: in the test on MeWo [1], the viability at 10 µM came out at 92%.

On to `COc1cc(/C=C/c2cc(-c3ccc(O)c(OC)c3)[nH]n2)cc(OC)c1`, for which the inhibition entry at Tubulin (Homo sapiens) [2] and on Tubulin (Homo sapiens) [3] was “Active” in each case. Also, the result in the test with MeWo [4] was Active. Besides, the IC50 is 4.8 µM with MeWo [5] and 11.8 µM in test [6]. In addition, the viability at 10 µM with MeWo [1] amounted to 43%. Take `COc1cc(-c2cc(/C=C/c3cc(OC)c(OC)c(OC)c3)n[nH]2)ccc1O`: the viability at 10 µM in the test with MeWo [1] is 75%. On to `COc1cc(/C=C/c2cc(-c3ccc(O)cc3)[nH]n2)ccc1O`, for which the viability at 10 µM with MeWo [1] came out at 69%. Regarding `COc1cc(/C=C/c2cc(-c3ccccc3)[nH]n2)ccc1O`, the viability at 10 µM with MeWo [1] stood at 51%. In the case of `COc1cc(/C=C/C(=O)CC(=O)/C=C/c2ccc(O)c(OC)c2)ccc1O` [CURCUMIN], the inhibition entry at Tubulin (Homo sapiens) [2] and on Tubulin (Homo sapiens) [3] was “Active” in each case. Further, in the test with MeWo [4], the result was Active. Besides, the figures for the IC50 (in the test on MeWo [5]; in test [6]) were 35.5 µM and 11.4 µM, respectively. Also, the viability at 10 µM with MeWo [1] is 90%.

Regarding `COc1cc(/C=C/C(O)=C/C(=O)c2ccc(O)cc2)cc(OC)c1`, the viability at 10 µM with MeWo [1] is 90%. With `COc1cc(/C=C/c2cc(-c3ccc(O)c(OC)c3)[nH]n2)ccc1O`, the inhibition result on Tubulin (Homo sapiens) [2] and on Tubulin (Homo sapiens) [3] was “Active” throughout. Also, the outcome in the test with MeWo [4] was Active. In addition, the figures for the IC50 (in the test on MeWo [5]; in test [6]) were 3.7 µM and 4 µM, respectively. In the test on MeWo [1], the viability at 10 µM was 36%.

For the origin of these results see ChEMBL document CHEMBL2413031, “Synthesis and tubulin-binding properties of non-symmetrical click C5-curcuminoids” (Bioorg Med Chem, 2013).
